# Measured values as given in ChEMBL document CHEMBL1150302, “Aminoacyl-tRNA synthetase inhibitors as potent and synergistic immunosuppressants” (J Med Chem, 2008).
# Calls of active or inactive are those of the source. The calls are words filed in the database; no cut-off is given here.
# Columns and labels:
# PBMC [1] = experiment: Immunosuppressive activity against human PBMC assessed as inhibition of allogenic mixed lymphocyte reaction; assay type: functional, cell-based
# How it was run: (§1)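 Responder cells taken from the Ficoll-plasma interface, washed three times (0.12 × 10⁶), cocultured for 6 days with mitomycin C-treated RPMI 1788 stimulator cells (0.045 × 10⁶) and compound in RPMI 1640 with 10% fetal calf serum. Pulsed after five days with 1 µCi methyl-³H thymidine, harvested 18 h later and counted. cpm converted to % inhibition versus compound-free MLR.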
# PBMC [2] = experiment: Immunosuppressive activity against human PBMC assessed as inhibition of allogenic mixed lymphocyte reaction at 0.5 uM; assay type: functional; how it was run: as §1
# PBMC [3] = experiment: Immunosuppressive activity against human PBMC assessed as inhibition of allogenic mixed lymphocyte reaction at 0.1 uM; assay type: functional; how it was run: as §1
# PBMC [4] = experiment: Immunosuppressive activity against human PBMC assessed as inhibition of allogenic mixed lymphocyte reaction at 1.0 uM; assay type: functional; how it was run: as §1
# PBMC [5] = experiment: Immunosuppressive activity against human PBMC assessed as inhibition of allogenic mixed lymphocyte reaction at 0.0008 uM; assay type: functional; how it was run: as §1
# PBMC [6] = experiment: Immunosuppressive activity against human PBMC assessed as inhibition of allogenic mixed lymphocyte reaction at 0.0004 uM; assay type: functional; how it was run: as §1
# PBMC [7] = experiment: Immunosuppressive activity against human PBMC assessed as inhibition of allogenic mixed lymphocyte reaction upto 10 uM; assay type: functional, cell-based; how it was run: as §1
# PBMC [8] = experiment: Immunosuppressive activity against human PBMC assessed as inhibition of allogenic mixed lymphocyte reaction at 0.06 uM; assay type: functional; how it was run: as §1
# PBMC [9] = experiment: Immunosuppressive activity against human PBMC assessed as inhibition of allogenic mixed lymphocyte reaction at 0.01 uM; assay type: functional; how it was run: as §1
# PBMC [10] = experiment: Immunosuppressive activity against human PBMC assessed as inhibition of allogenic mixed lymphocyte reaction at 0.08 uM; assay type: functional; how it was run: as §1
Structure (SMILES),IC50 (PBMC [1]),further results
Nc1ncnc2c1ncn2[C@@H]1CO[C@H](COS(=O)(=O)NC(=O)[C@H](Cc2ccccc2)NCc2ccccc2)[C@@H](O)[C@H]1O,0.08 µM,
C[C@H](N)C(=O)NS(=O)(=O)OC[C@H]1OC[C@@H](n2cnc3c(N)ncnc32)[C@H](O)[C@@H]1O,0.3 µM,inhibition at 0.5 µM (PBMC [2]): 68%
Nc1ncnc2c1ncn2[C@@H]1CO[C@H](COS(=O)(=O)NC(=O)[C@@H]2CCCN2)[C@@H](O)C1,2.8 µM,
C=C(C)CC(N)C(=O)NS(=O)(=O)OC[C@H]1O[C@@H](n2cnc3c(N)ncnc32)[C@H](O)[C@@H]1O (mixture of isomers),0.55 µM,
Nc1ncnc2c1ncn2[C@@H]1O[C@H](COS(=O)(=O)NC(=O)[C@@H](N)Cc2cnc[nH]2)[C@@H](O)[C@H]1O,1 µM,inhibition at 0.1 µM (PBMC [3]): 12.4%
Nc1ncnc2c1ncn2[C@@H]1O[C@H](COS(=O)(=O)NC(=O)[C@@H]2CCN2)[C@@H](O)[C@H]1O,0.6 µM,
Nc1ncnc2c1ncn2[C@@H]1O[C@H](COS(=O)(=O)NC(=O)[C@@H](N)Cc2c[nH]cn2)[C@@H](O)[C@H]1F,0.45 µM,
N=C(N)NCCC[C@H](N)C(=O)NS(=O)(=O)OC[C@H]1O[C@@H](n2cnc3c(N)ncnc32)[C@H](O)[C@@H]1O,1 µM,
C[C@H](N)C(=O)NS(=O)(=O)OC[C@H]1OC[C@@H](n2cnc3c(N)ncnc32)C[C@@H]1O,5.5 µM,
Nc1ncnc2c1ncn2[C@@H]1O[C@H](COS(=O)(=O)NC(=O)[C@@H](N)Cc2ccccc2)[C@@H](O)[C@H]1O [PHESA],1 µM,inhibition at 0.5 µM (PBMC [2]): 53.4%; inhibition at 0.1 µM (PBMC [3]): 10.7%
CC[C@H](N)C(=O)NS(=O)(=O)OC[C@H]1O[C@@H](n2cnc3c(N)ncnc32)[C@H](O)[C@@H]1O,5.5 µM,
CCC[C@H](N)C(=O)NS(=O)(=O)OC[C@H]1O[C@@H](n2cnc3c(N)ncnc32)[C@H](O)[C@@H]1O,4.7 µM,
CSCC[C@H](N)C(=O)NS(=O)(=O)OC[C@H]1OC[C@@H](n2cnc3c(N)ncnc32)C[C@@H]1O,5.5 µM,
Nc1ncnc2c1ncn2[C@@H]1O[C@H](COS(=O)(=O)NC(=O)[C@@H](N)Cc2c[nH]c3ccccc23)[C@@H](O)[C@H]1O,0.5 µM,inhibition at 0.5 µM (PBMC [2]): 27.6%; inhibition at 0.1 µM (PBMC [3]): 2.3%
Nc1ncnc2c1ncn2[C@@H]1O[C@H](COS(=O)(=O)NC(=O)[C@@H](N)CS)[C@@H](O)[C@H]1O,0.4 µM,
Nc1ncnc2c1ncn2[C@@H]1O[C@H](COS(=O)(=O)NC(=O)[C@@H](N)CCC(=O)O)[C@@H](O)[C@H]1O,4.9 µM,
CC(C)C[C@H](N)C(=O)NS(=O)(=O)OC[C@H]1O[C@@H](n2cnc3c(N)ncnc32)[C@H](O)[C@@H]1O [LEUSA],1.1 µM,inhibition at 0.5 µM (PBMC [2]): 16.3%; inhibition at 0.1 µM (PBMC [3]): 16%
CSCC[C@H](N)C(=O)NS(=O)(=O)OC[C@H]1O[C@@H](n2cnc3c(N)ncnc32)[C@H](O)[C@@H]1O,0.5 µM,inhibition at 0.5 µM (PBMC [2]): 28.4%
NCC(=O)NS(=O)(=O)OC[C@H]1O[C@@H](n2cnc3c(N)ncnc32)[C@H](O)[C@@H]1O,0.8 µM,
Nc1ncnc2c1ncn2[C@@H]1O[C@H](COS(=O)(=O)NC(=O)[C@H](Cc2ccccc2)NCc2ccccc2)[C@@H](O)[C@H]1O,0.2 µM,inhibition at 0.1 µM (PBMC [3]): 31.1%
NCCCC[C@H](N)C(=O)NS(=O)(=O)OC[C@H]1O[C@@H](n2cnc3c(N)ncnc32)[C@H](O)[C@@H]1O,1 µM,inhibition at 1 µM (PBMC [4]): 67%
Nc1ncnc2c1ncn2[C@@H]1CO[C@H](COS(=O)(=O)NC(=O)[C@@H](N)Cc2c[nH]cn2)[C@@H](O)[C@H]1O,1.2 µM,
CO[C@H]1C[C@@H]2CC[C@@H](C)[C@@](O)(O2)C(=O)C(=O)N2CCCC[C@H]2C(=O)O[C@H]([C@H](C)C[C@@H]2CC[C@@H](O)[C@H](OC)C2)CC(=O)[C@H](C)/C=C(\C)[C@@H](O)[C@@H](OC)C(=O)[C@H](C)C[C@H](C)/C=C/C=C/C=C/1C [SIROLIMUS],,inhibition at 0.0008 µM (PBMC [5]): 32.5%; inhibition at 0.0004 µM (PBMC [6]): 13.1%
CC(C)C[C@H](N)C(=O)NS(=O)(=O)OC[C@H]1OC[C@@H](n2cnc3c(N)ncnc32)[C@H](O)[C@@H]1O,1 µM,

Structure (SMILES),IC50 (PBMC [1]),further results
CSCC[C@H](N)C(=O)NS(=O)(=O)OC[C@H]1O[C@@H](n2cnc3c(N)ncnc32)[C@H](F)[C@@H]1O,0.4 µM,
NC(=O)CC[C@H](N)C(=O)NS(=O)(=O)OC[C@H]1O[C@@H](n2cnc3c(N)ncnc32)[C@H](O)[C@@H]1O,0.8 µM,
C[C@H](N)C(=O)NS(=O)(=O)OC[C@H]1O[C@@H](n2cnc3c(N)ncnc32)[C@H](F)[C@@H]1O,0.4 µM,
CC(C)C[C@H](N)C(=O)NS(=O)(=O)OC[C@H]1OC[C@@H](n2cnc3c(N)ncnc32)C[C@@H]1O,6.8 µM,
Nc1ncnc2c1ncn2[C@@H]1O[C@H](COS(=O)(=O)NC(=O)[C@@H]2CSCN2)[C@@H](O)[C@H]1O,0.55 µM,
Nc1ncnc2c1ncn2[C@@H]1CO[C@H](COS(=O)(=O)NC(=O)[C@@H]2CCCN2)[C@@H](O)[C@H]1O,0.75 µM,
Nc1ncnc2c1ncn2[C@@H]1CO[C@H](COS(=O)(=O)NC(=O)[C@@H](N)Cc2c[nH]cn2)[C@@H](O)C1,6.7 µM,
NC(=O)C[C@H](N)C(=O)NS(=O)(=O)OC[C@H]1O[C@@H](n2cnc3c(N)ncnc32)[C@H](O)[C@@H]1O,0.3 µM,
C[C@@H](O)[C@H](N)C(=O)NS(=O)(=O)OC[C@H]1O[C@@H](n2cnc3c(N)ncnc32)[C@H](O)[C@@H]1O,5.2 µM,
CC(C)[C@H](N)C(=O)NS(=O)(=O)OC[C@H]1O[C@@H](n2cnc3c(N)ncnc32)[C@H](O)[C@@H]1O,5.6 µM,
Nc1ncnc2c1ncn2[C@@H]1O[C@H](COS(=O)(=O)NC(=O)[C@@H](N)Cc2ccc(O)cc2)[C@@H](O)[C@H]1O,5.6 µM,
Nc1ncnc2c1ncn2[C@@H]1O[C@H](COS(=O)(=O)NC(=O)[C@@H]2CCCN2)[C@@H](O)[C@H]1O,0.7 µM,inhibition at 0.5 µM (PBMC [2]): 18.6%; inhibition at 0.1 µM (PBMC [3]): -2.7%
CC[C@H](C)[C@H](N)C(=O)NS(=O)(=O)OC[C@H]1O[C@@H](n2cnc3c(N)ncnc32)[C@H](O)[C@@H]1O,5.6 µM,
Nc1ncnc2c1ncn2[C@@H]1O[C@H](COS(=O)(=O)NC(=O)[C@@H]2CCCN2)[C@@H](O)[C@H]1F,0.3 µM,
N=C(N)NCCC[C@H](N)C(=O)NS(=O)(=O)OC[C@H]1OC[C@@H](n2cnc3c(N)ncnc32)C[C@@H]1O,0.6 µM,
CSCC[C@H](N)C(=O)NS(=O)(=O)OC[C@H]1OC[C@@H](n2cnc3c(N)ncnc32)[C@H](O)[C@@H]1O,5.2 µM,
C/C(=C\C(=O)OCCCCCCCCC(=O)O)C[C@@H]1OC[C@H](C[C@@H]2O[C@H]2[C@@H](C)[C@H](C)O)[C@@H](O)[C@H]1O,,Activity (PBMC [7]): inactive
CC(C)C[C@H](N)C(=O)NS(=O)(=O)OC[C@H]1O[C@@H](n2cnc3c(N)ncnc32)[C@H](F)[C@@H]1O,0.45 µM,
C[C@H](N)C(=O)NS(=O)(=O)OC[C@H]1O[C@@H](n2cnc3c(N)ncnc32)[C@H](O)[C@@H]1O [ALASA],1.7 µM,inhibition at 0.5 µM (PBMC [2]): 4.9%; inhibition at 0.1 µM (PBMC [3]): 6.5%
C/C=C/C[C@@H](C)[C@@H](O)[C@H]1C(=O)N[C@@H](CC)C(=O)N(C)CC(=O)N(C)[C@@H](CC(C)C)C(=O)N[C@@H](C(C)C)C(=O)N(C)[C@@H](CC(C)C)C(=O)N[C@@H](C)C(=O)N[C@H](C)C(=O)N(C)[C@@H](CC(C)C)C(=O)N(C)[C@@H](CC(C)C)C(=O)N(C)[C@@H](C(C)C)C(=O)N1C [CYCLOSPORINE],,inhibition at 0.06 µM (PBMC [8]): 65.7%; inhibition at 0.01 µM (PBMC [9]): 32%; inhibition at 0.08 µM (PBMC [10]): 75.2%
Nc1ncnc2c1ncn2[C@@H]1O[C@H](COS(=O)(=O)NC(=O)[C@@H](N)CO)[C@@H](O)[C@H]1O,4.8 µM,
N=C(N)NCCC[C@H](N)C(=O)NS(=O)(=O)OC[C@H]1OC[C@@H](n2cnc3c(N)ncnc32)[C@H](O)[C@@H]1O,0.6 µM,
Nc1ncnc2c1ncn2[C@@H]1O[C@H](COS(=O)(=O)NC(=O)[C@@H](N)CC(=O)O)[C@@H](O)[C@H]1O,2.4 µM,
